# According to ChEMBL document CHEMBL1145694, “In vitro evaluation of antifungal properties of 8.O.4'-neolignans” (1997):
# Activity calls are given as the source filed them. No cut-off for these calls is given here.
# Columns and labels:
# Aspergillus niger = experiment: Antifungal activity against Aspergillus niger ATCC 9029 up to 250 ug/mL by agar dilution method; format: functional, organism-based
# Outline: (§1)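 Agar dilution in Saboureaud-chloramphenicol agar wells. Test agents from DMSO stocks were serially diluted twofold to final 0.10–250 µg/mL, with DMSO ≤2% final. Each well got 5 µL of yeast cell or spore suspension (spores at 10⁶ CFU/mL). Ketoconazole and amphotericin B served as positive controls, with a drug-free blank. Plates were held at 30 °C for 24, 48 or 72 h, set by control growth. MIC = lowest concentration with no visible growth.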
# Cryptococcus neoformans = experiment: Antifungal activity against Cryptococcus neoformans ATCC 32264 up to 250 ug/mL by agar dilution method; format: functional, organism-based; outline: as §1
# [1] = test system: Trichophyton mentagrophytes; experiment: Antifungal activity against Trichophyton mentagrophytes ATCC 9972 after 15 days by agar dilution method; format: functional; details: ATCC 9972, 360 h
# Outline: (§2)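 Dermatophytes were kept on Saboureaud dextrose agar slopes and subcultured every 15 days. Spore suspensions were set to 10⁶ CFU/mL, and 5 µL went into Saboureaud-chloramphenicol agar wells. Wells held twofold dilutions from DMSO stocks, final 0.10–250 µg/mL, DMSO ≤2%. Ketoconazole and amphotericin B were positive controls, with a drug-free blank. Incubation was at 30 °C for up to 15 days. MIC = lowest concentration with no visible growth.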
# Nannizzia gypsea = experiment: Antifungal activity against Microsporum gypseum C115 after 15 days by agar dilution method; format: functional; details: 360 h; outline: as §2
# Microsporum canis = experiment: Antifungal activity against Microsporum canis C112 after 15 days by agar dilution method; format: functional; details: 360 h; outline: as §2
# Saccharomyces cerevisiae = experiment: Antifungal activity against Saccharomyces cerevisiae ATCC 9763 up to 250 ug/mL by agar dilution method; format: functional, organism-based; outline: as §1
# Epidermophyton floccosum = experiment: Antifungal activity against Epidermophyton floccosum C114 after 15 days by agar dilution method; format: functional; details: 360 h; outline: as §2
# Aspergillus fumigatus = experiment: Antifungal activity against Aspergillus fumigatus ATCC 26934 up to 250 ug/mL by agar dilution method; format: functional, organism-based; outline: as §1
# Aspergillus flavus = experiment: Antifungal activity against Aspergillus flavus ATCC 9170 up to 250 ug/mL by agar dilution method; format: functional, organism-based; outline: as §1
# Trichophyton rubrum = experiment: Antifungal activity against Trichophyton rubrum C113 after 15 days by agar dilution method; format: functional; details: 360 h; outline: as §2
# Candida albicans = experiment: Antifungal activity against Candida albicans ATCC 10231 up to 250 ug/mL by agar dilution method; format: functional, organism-based; outline: as §1
SMILES,Activity (Aspergillus niger),Activity (Cryptococcus neoformans),MIC [1] [µg/mL],MIC (Nannizzia gypsea) [µg/mL],MIC (Microsporum canis) [µg/mL],Activity (Saccharomyces cerevisiae),MIC (Epidermophyton floccosum) [µg/mL],Activity (Aspergillus fumigatus),Activity (Aspergillus flavus),MIC (Trichophyton rubrum) [µg/mL],Activity (Candida albicans)
C/C=C/c1ccc(OC(C)C(=O)c2ccc(OC)c(OC)c2)c(OC)c1 (racemic),inactive,inactive,> 250,250,> 250,inactive,> 250,inactive,inactive,> 250,inactive
C=CCc1ccc(O[C@@H](C)[C@@H](O)c2ccc(OC)c(OC)c2)c(OC)c1 (racemic),inactive,inactive,40,60,20,inactive,25,inactive,inactive,20,inactive
C/C=C/c1ccc(O[C@H](C)[C@@H](O)c2ccc(OC)c(OC)c2)c(OC)c1 (racemic),inactive,inactive,150,50,50,inactive,70,inactive,inactive,20,inactive
C=CCc1cc(OC)c(O[C@H](C)[C@@H](O)c2ccc(OC)c(OC)c2)c(OC)c1 (racemic),inactive,inactive,150,50,150,inactive,40,inactive,inactive,80,inactive
C=CCc1ccc(OC(C)C(=O)c2ccc(OC)c(OC)c2)c(OC)c1 (racemic),inactive,inactive,> 250,250,250,inactive,250,inactive,inactive,250,inactive
C/C=C/c1ccc(OC(C)C(=O)c2cc(OC)c(OC)c(OC)c2)c(OC)c1 (racemic),inactive,inactive,> 250,> 250,> 250,inactive,> 250,inactive,inactive,> 250,inactive
C=CCc1cc(OC)c(O[C@@H](C)[C@@H](O)c2cc(OC)c(OC)c(OC)c2)c(OC)c1 (racemic),inactive,inactive,50,80,60,inactive,60,inactive,inactive,25,inactive
C=CCc1cc(OC)c(O[C@H](C)[C@@H](O)c2ccc3c(c2)OCO3)c(OC)c1 (racemic),inactive,inactive,100,50,20,inactive,5,inactive,inactive,> 250,inactive
C=CCc1cc(OC)c(OC(C)C(=O)c2ccc(OC)c(OC)c2)c(OC)c1 (racemic),inactive,inactive,> 250,> 250,250,inactive,> 250,inactive,inactive,> 250,inactive
C=CCc1cc(OC)c(OC(C)C(=O)c2cc(OC)c(OC)c(OC)c2)c(OC)c1 (racemic),inactive,inactive,> 250,> 250,250,inactive,> 250,inactive,inactive,> 250,inactive
